Active and inactive are the calls of the source. No cut-off for these calls is given here. Non-standard residues stand in square brackets, D forms with d. Residues, ends and D or L forms follow the SMILES beside them. *: point of attachment. Phe(4-guanidino) = N=C(N)Nc1ccc(C[C@H](N)C(=O)O)cc1; Phe(3-CN) = N#Cc1cccc(C[C@H](N)C(=O)O)c1; Phe(4-CN) = N#Cc1ccc(C[C@H](N)C(=O)O)cc1; Phe(4-NH2) = Nc1ccc(C[C@H](N)C(=O)O)cc1; Hydrocinnamoyl = O=C(CCc1ccccc1)*; 3Pal = N[C@@H](Cc1cccnc1)C(=O)O; 4Pal = N[C@@H](Cc1ccncc1)C(=O)O; Phg = N[C@H](C(=O)O)c1ccccc1; Bz = O=C(c1ccccc1)*
How the values were obtained:
Trypsin [1] = target: T1, Trypsin (Homo sapiens, UniProt P07477+P07478+P35030); assay: Inhibition of trypsin (unknown origin) at 50 uM preincubated with protein for 15 mins followed by boc-Val-Pro-Arg-AMC substrate addition measured by continuous fluorometric analysis; type: protein assay
Procedure, shortened: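 Trypsin (1 nM) was preincubated 15 min with inhibitor (50 μM final) in 50 mM Tris-HCl pH 7.5, 150 mM NaCl, 0.05% Tween 20. boc-Val-Pro-Arg-AMC (50 μM final) was added. Continuous fluorescence at ex 355/em 460 nm; rate compared with an uninhibited control. Triplicate.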

dengue virus type 2 [2] = assay: Inhibition of Dengue virus (serotype 2) NS2B-NS3 protease at 50 uM preincubated with protein for 15 mins followed by Abz-Nle-Lys-Arg-Arg-Ser-3-(NO2)Tyr substrate addition measured by continuous fluorometric analysis
Procedure, shortened: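 Continuous FRET assay in 50 mM Tris-HCl pH 9.0, 10% ethylene glycol, 0.0016% Brij 58. DENV2 protease (100 nM) was preincubated 15 min with inhibitor (50 μM final), then Abz-Nle-Lys-Arg-Arg-Ser-3-(NO2)Tyr (50 μM final; Km 105 μM) was added. Read at ex 320/em 405 nm as slope over 15 min, relative to an uninhibited control. Triplicate.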

[3] = target: Genome polyprotein (West Nile virus) (UniProt P06935); assay: Inhibition of West Nile virus NS2B-NS3 protease at 50 uM preincubated with protein for 15 mins followed by Abz-Gly-Leu-Lys-Arg-Gly-Gly-3-(NO2)-Tyr substrate addition measured by continuous fluorometric analysis
Genome polyprotein (West Nile virus), sequence (P06935 whole entry): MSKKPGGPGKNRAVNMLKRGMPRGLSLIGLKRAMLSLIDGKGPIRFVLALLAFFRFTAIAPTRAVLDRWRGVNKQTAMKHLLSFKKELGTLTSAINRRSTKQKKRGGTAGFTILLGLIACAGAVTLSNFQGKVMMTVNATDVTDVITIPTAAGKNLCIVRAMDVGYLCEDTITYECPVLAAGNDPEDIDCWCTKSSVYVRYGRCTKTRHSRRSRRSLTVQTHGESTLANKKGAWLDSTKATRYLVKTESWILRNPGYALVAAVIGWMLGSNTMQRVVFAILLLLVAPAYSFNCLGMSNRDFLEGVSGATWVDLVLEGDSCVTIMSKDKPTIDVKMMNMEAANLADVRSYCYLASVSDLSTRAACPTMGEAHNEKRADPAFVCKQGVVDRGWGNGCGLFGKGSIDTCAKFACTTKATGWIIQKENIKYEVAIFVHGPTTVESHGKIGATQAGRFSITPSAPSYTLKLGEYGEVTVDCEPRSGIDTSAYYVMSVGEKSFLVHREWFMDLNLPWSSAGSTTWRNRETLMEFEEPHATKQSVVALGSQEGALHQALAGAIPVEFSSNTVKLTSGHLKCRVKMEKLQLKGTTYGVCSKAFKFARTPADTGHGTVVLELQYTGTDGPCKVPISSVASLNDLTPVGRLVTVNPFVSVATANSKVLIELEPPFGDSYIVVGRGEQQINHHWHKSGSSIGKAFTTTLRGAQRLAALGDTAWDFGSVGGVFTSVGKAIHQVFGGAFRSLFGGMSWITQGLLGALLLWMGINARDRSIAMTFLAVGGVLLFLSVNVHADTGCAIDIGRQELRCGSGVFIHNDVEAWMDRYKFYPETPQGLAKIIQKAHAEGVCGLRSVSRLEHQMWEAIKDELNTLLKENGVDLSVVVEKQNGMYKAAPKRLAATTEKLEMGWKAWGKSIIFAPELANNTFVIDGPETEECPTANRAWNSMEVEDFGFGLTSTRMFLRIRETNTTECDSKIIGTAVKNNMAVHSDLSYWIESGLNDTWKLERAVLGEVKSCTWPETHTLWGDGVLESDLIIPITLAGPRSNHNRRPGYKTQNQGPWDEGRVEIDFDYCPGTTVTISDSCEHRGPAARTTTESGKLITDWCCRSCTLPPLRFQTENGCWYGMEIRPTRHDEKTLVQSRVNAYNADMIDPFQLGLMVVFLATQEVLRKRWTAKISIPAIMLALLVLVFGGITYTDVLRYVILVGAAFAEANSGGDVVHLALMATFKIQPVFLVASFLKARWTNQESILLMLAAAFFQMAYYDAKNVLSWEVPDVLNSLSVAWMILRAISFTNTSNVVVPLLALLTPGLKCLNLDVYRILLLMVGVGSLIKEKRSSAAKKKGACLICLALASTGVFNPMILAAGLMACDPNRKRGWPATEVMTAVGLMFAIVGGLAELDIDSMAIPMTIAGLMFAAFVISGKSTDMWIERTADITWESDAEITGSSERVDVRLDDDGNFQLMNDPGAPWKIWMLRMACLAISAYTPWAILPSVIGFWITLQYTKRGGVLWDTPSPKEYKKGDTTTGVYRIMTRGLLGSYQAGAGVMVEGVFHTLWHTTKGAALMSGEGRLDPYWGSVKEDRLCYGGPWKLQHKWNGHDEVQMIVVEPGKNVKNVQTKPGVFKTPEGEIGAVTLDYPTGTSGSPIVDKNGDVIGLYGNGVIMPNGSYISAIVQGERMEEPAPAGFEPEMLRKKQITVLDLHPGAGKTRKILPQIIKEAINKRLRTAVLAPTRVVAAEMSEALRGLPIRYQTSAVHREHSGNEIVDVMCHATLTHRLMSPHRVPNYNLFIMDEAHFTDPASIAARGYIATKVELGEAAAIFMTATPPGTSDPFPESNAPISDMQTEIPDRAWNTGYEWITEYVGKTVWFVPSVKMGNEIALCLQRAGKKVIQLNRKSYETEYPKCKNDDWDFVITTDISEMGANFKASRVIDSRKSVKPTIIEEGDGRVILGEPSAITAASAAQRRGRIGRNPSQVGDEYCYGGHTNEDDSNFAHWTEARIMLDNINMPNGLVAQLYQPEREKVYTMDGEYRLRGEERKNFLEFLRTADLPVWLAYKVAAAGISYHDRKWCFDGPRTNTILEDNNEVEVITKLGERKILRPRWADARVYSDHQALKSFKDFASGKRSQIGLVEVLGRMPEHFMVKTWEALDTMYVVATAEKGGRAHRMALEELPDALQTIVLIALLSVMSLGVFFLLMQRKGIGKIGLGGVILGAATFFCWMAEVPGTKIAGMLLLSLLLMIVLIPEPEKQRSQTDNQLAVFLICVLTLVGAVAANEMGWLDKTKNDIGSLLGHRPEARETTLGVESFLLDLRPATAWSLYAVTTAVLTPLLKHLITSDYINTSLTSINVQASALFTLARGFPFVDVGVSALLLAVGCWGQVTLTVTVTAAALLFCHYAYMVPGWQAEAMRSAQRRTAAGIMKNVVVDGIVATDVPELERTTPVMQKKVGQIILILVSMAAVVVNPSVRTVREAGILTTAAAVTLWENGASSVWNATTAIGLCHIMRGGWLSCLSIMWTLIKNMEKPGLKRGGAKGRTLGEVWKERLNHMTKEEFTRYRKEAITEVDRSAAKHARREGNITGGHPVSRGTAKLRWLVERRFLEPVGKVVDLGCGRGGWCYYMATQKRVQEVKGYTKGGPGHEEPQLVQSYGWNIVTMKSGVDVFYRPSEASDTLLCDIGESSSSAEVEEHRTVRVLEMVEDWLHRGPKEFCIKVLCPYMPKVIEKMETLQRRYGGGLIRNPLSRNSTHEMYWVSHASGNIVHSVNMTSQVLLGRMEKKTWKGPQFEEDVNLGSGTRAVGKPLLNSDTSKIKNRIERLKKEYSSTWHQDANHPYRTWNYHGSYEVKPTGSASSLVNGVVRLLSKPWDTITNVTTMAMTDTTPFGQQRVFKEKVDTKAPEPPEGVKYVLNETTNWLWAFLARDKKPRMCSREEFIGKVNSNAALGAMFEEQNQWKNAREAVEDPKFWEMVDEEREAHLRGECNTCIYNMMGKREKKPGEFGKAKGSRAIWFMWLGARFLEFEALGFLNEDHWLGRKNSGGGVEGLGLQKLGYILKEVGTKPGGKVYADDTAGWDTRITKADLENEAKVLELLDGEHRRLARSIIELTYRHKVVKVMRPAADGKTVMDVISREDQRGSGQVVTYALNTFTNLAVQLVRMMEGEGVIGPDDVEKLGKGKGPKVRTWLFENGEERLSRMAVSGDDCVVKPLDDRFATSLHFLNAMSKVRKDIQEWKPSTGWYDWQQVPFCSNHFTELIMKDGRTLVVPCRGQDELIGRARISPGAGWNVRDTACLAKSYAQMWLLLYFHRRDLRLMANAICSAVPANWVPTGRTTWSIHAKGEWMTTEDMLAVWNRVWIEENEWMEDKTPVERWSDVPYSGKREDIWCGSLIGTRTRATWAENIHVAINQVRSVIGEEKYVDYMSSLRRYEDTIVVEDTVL
Procedure, shortened: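 WNV NS2B-NS3pro (150 nM) was preincubated 15 min with inhibitor (50 μM final) in 50 mM Tris-HCl pH 9.0, 10% ethylene glycol, 0.0016% Brij 58. Abz-Gly-Leu-Lys-Arg-Gly-Gly-3-(NO2)-Tyr (50 μM; Km 212 μM) started the reaction. Continuous read at ex 320/em 405 nm for 15 min against an uninhibited control. Triplicate.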

[4] = Inhibition of Dengue virus (serotype 2) NS2B-NS3 protease preincubated with protein for 15 mins followed by Abz-Nle-Lys-Arg-Arg-Ser-3-(NO2)Tyr substrate addition measured by continuous fluorometric analysis; set-up: species or system dengue virus type 2
Procedure, shortened: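 DENV2 protease (100 nM) in Tris-HCl pH 9.0/ethylene glycol/Brij 58 buffer, preincubated 15 min with inhibitor, then 50 μM FRET substrate added. Read at ex 320/em 405 nm over 15 min. Done for compounds with ≥70% inhibition, using series of 0–2.5, 0–6 or 0–30 μM, in triplicate, with nonlinear fitting. Ki came from substrate at 50–200 μM via Cheng–Prusoff.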

Prothrombin = Prothrombin (Homo sapiens, UniProt P00734); assay: Inhibition of human thrombin at 25 uM preincubated with protein for 15 mins followed by boc-Val-Pro-Arg-AMC substrate addition measured after 10 mins by continuous fluorometric analysis
[5] = Permeability of the compound at 200 uM incubated for 5 hrs by PAMPA; type: physicochemical
Procedure, shortened: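 PAMPA in PBS: donor wells held 200 μM compound (triplicate) against PBS acceptor, 5 h at room temperature. Donor and acceptor concentrations were quantified by RP-18 HPLC-UV against calibration curves (10–200 μM). Pe and membrane retention were calculated by a literature method. Amiloride, caffeine, famotidine, furosemide and phenytoin served as references.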

[6] = Cytotoxicity against human HuH7 cells at 50 uM incubated for 48 hrs measured by Cell-Titer Glo Luminescent viability Assay; type: cell-based; settings: huh-7, 48 h
dengue virus type 2 [7] = assay: Antiviral activity against wild type Dengue virus (serotype 2) infected in human Huh-7 cells assessed as inhibition of viral replication at 50 uM incubated for 48 hrs measured by Cell-Titer Glo Luminescent viability assay; type: functional; settings: Huh-7, 48 h
[8] = Half life in Sprague-Dawley rat liver microsomes at 100 uM incubated for 30 mins by HPLC analysis; type: ADME
Procedure, shortened: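 Pooled male Sprague-Dawley rat liver microsomes (0.2 mg/mL protein) with NADPH (5 mM) in DPBS, preincubated 15 min at 37 °C. Compound (100 μM) was then incubated 30 min at 37 °C. Aliquots at 0, 2, 5, 10, 20 and 30 min were quenched with acetonitrile, iced, and centrifuged. Parent remaining was measured by RP-HPLC-UV peak area versus reference. Testosterone served as activity control.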

Genome polyprotein = Genome polyprotein (West Nile virus, UniProt P06935); assay: Inhibition of West Nile virus NS2B-NS3 protease preincubated with protein for 15 mins followed by Abz-Gly-Leu-Lys-Arg-Gly-Gly-3-(NO2)-Tyr substrate addition measured by continuous fluorometric analysis
Genome polyprotein, sequence (P06935 1371-1501 limits assumed): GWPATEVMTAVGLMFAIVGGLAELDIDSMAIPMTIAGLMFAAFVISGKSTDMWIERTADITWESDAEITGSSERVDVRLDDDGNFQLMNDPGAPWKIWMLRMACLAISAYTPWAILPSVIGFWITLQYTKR
Genome polyprotein, sequence (P06935 1502-2120 limits assumed): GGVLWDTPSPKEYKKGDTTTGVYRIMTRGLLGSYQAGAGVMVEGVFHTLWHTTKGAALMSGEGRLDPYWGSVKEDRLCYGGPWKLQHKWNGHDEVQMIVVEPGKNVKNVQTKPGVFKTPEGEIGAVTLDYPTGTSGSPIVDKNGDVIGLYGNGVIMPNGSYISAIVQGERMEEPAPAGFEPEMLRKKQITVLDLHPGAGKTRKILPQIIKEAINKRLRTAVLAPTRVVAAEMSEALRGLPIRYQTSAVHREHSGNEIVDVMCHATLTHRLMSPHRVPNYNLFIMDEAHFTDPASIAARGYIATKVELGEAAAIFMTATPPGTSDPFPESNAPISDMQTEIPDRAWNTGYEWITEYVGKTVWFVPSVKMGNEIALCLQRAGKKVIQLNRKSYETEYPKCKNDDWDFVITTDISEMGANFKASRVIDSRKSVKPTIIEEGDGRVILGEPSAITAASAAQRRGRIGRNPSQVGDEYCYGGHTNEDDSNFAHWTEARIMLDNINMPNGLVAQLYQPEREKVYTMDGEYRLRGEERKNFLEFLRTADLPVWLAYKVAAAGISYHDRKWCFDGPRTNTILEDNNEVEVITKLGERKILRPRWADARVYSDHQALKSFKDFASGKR
Procedure, shortened: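 WNV protease (150 nM), 15-min preincubation with inhibitor in pH 9.0 Tris buffer, then 50 μM FRET substrate. Read at ex 320/em 405 nm. Done for compounds with ≥90% single-point inhibition, using graded inhibitor concentrations in triplicate, with the curve fitted.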

Trypsin [9] = target: T1, Trypsin; assay: Inhibition of trypsin (unknown origin) preincubated with protein for 15 mins followed by boc-Val-Pro-Arg-AMC substrate addition measured by continuous fluorometric analysis; type: protein assay

SMILES	inhibition (Trypsin [1])	inhibition (dengue virus type 2 [2])	inhibition [3]	IC50 [4]	inhibition (Prothrombin)	permeability [5]	Ki [4]	Activity [6]	inhibition at 50 µM (dengue virus type 2 [7])	half-life at 100 µM [8]	IC50 (Genome polyprotein)	IC50 (Trypsin [9])
N=C(N)Nc1ccc(C[C@H](NC(=O)c2ccc(C(F)(F)F)cc2)C(=O)N[C@@H](CCCCN)C(=O)N[C@H](C(N)=O)c2ccccc2)cc1	12.8%	100%	42.2%	690 nM	inactive	impermeable	–	–	–	–	–	–
NCCCC[C@H](NC(=O)[C@H](Cc1ccc(N)cc1)NC(=O)c1ccccc1)C(=O)N[C@H](C(N)=O)c1ccccc1 (Bz-[Phe(4-NH2)]-Lys-[Phg]-NH2)	0%	21.1%	23.8%	–	2.3%	–	–	–	–	–	–	–
N=C(N)c1ccc([C@H](NC(=O)c2ccccc2)C(=O)N[C@@H](CCCCN)C(=O)N[C@H](C(N)=O)c2ccccc2)cc1	19.2%	24.8%	59.5%	–	5.5%	–	–	–	–	–	–	–
N=C(N)c1ccc(C[C@H](NC(=O)c2ccccc2)C(=O)N[C@@H](CCCCN)C(=O)N[C@H](C(N)=O)c2ccccc2)cc1	17.4%	100%	59.1%	440 nM	18%	impermeable	232 nM	Non-toxic	32.4%	–	–	–
NCCCC[C@H](NC(=O)[C@H](Cc1cccc(N)c1)NC(=O)c1ccccc1)C(=O)N[C@H](C(N)=O)c1ccccc1	4.7%	28.9%	23.7%	–	inactive	–	–	–	–	–	–	–
N=C(N)c1cccc(C[C@H](NC(=O)c2ccccc2)C(=O)N[C@@H](CCCCN)C(=O)N[C@H](C(N)=O)c2ccccc2)c1	37%	94%	39.5%	3070 nM	71.1%	impermeable	–	–	–	–	–	–
N=C(N)c1cccc(C[C@H](NC(=O)c2ccc(C(F)(F)F)cc2)C(=O)N[C@@H](CCCCN)C(=O)N[C@H](C(N)=O)c2ccccc2)c1	27.1%	95.8%	76.1%	5810 nM	66.6%	impermeable	–	–	–	–	–	–
N=C(N)NCCC[C@H](NC(=O)c1ccccc1)C(=O)N[C@@H](CCCCN)C(=O)N[C@H](C(N)=O)c1ccccc1 (Bz-Arg-Lys-[Phg]-NH2)	0.5%	–	–	–	–	–	–	Non-toxic	40.3%	–	–	–
N=C(N)c1ccc(C[C@H](NC(=O)CCc2ccccc2)C(=O)N[C@@H](CCCCN)C(=O)N[C@H](C(N)=O)c2ccccc2)cc1	4.4%	101%	67.7%	260 nM	24.7%	impermeable	160 nM	Non-toxic	58.8%	22 min	–	–
N=C(N)Nc1ccc(C[C@H](NC(=O)c2ccccc2)C(=O)N[C@@H](CCCCN)C(=O)N[C@H](C(N)=O)c2ccccc2)cc1 (Bz-[Phe(4-guanidino)]-Lys-[Phg]-NH2)	16.2%	99.9%	64.7%	580 nM	7.6%	impermeable	–	–	–	–	–	–
CC(=O)Nc1ccc(C[C@H](NC(=O)c2ccccc2)C(=O)N[C@@H](CCCCN)C(=O)N[C@H](C(N)=O)c2ccccc2)cc1 (Bz-[Phe(4-NH2)](Ac)-Lys-[Phg]-NH2)	0%	34.8%	93.7%	–	7.4%	impermeable	–	–	–	–	3850 nM	–
N=C(N)c1ccc(C[C@H](NC(=O)c2ccc(C(F)(F)F)cc2)C(=O)N[C@@H](CCCCN)C(=O)N[C@H](C(N)=O)c2ccccc2)cc1	43.4%	99.8%	69.9%	210 nM	50.3%	impermeable	139 nM	Non-toxic	38.2%	–	–	–
N#Cc1cccc(C[C@H](NC(=O)c2ccccc2)C(=O)N[C@@H](CCCCN)C(=O)N[C@H](C(N)=O)c2ccccc2)c1 (Bz-[Phe(3-CN)]-Lys-[Phg]-NH2)	0%	29.6%	15.6%	–	4%	–	–	–	–	–	–	–
NCCCC[C@H](NC(=O)[C@H](Cc1cccc(CN)c1)NC(=O)c1ccccc1)C(=O)N[C@H](C(N)=O)c1ccccc1	11.2%	82.4%	68.6%	11800 nM	5.6%	impermeable	–	–	–	–	–	–
N=C(N)Nc1ccc(C[C@H](NC(=O)CCc2ccccc2)C(=O)N[C@@H](CCCCN)C(=O)N[C@H](C(N)=O)c2ccccc2)cc1 (Hydrocinnamoyl-[Phe(4-guanidino)]-Lys-[Phg]-NH2)	23.6%	101%	44.3%	890 nM	6.4%	impermeable	–	Non-toxic	8.8%	18 min	–	–
N=C(N)NCCC[C@H](NC(=O)c1ccc(C(F)(F)F)cc1)C(=O)N[C@@H](CCCCN)C(=O)N[C@H](C(N)=O)c1ccccc1	11.5%	98.7%	85.3%	1020 nM	7.7%	–	–	–	–	–	–	–
N=C(N)Nc1cccc([C@H](NC(=O)c2ccccc2)C(=O)N[C@@H](CCCCN)C(=O)N[C@H](C(N)=O)c2ccccc2)c1	90.8%	98.8%	89.4%	3090 nM	41.7%	impermeable	–	–	–	–	–	7100 nM
NCCCC[C@H](NC(=O)[C@H](Cc1cccnc1)NC(=O)c1ccccc1)C(=O)N[C@H](C(N)=O)c1ccccc1 (Bz-[3Pal]-Lys-[Phg]-NH2)	3.4%	17.5%	23.8%	–	1.8%	–	–	–	–	–	–	–
N#Cc1ccc(C[C@H](NC(=O)c2ccccc2)C(=O)N[C@@H](CCCCN)C(=O)N[C@H](C(N)=O)c2ccccc2)cc1 (Bz-[Phe(4-CN)]-Lys-[Phg]-NH2)	0.7%	22%	4.7%	–	7.5%	–	–	–	–	–	–	–
N=C(N)NCCC[C@H](NC(=O)CCc1ccccc1)C(=O)N[C@@H](CCCCN)C(=O)N[C@H](C(N)=O)c1ccccc1 (Hydrocinnamoyl-Arg-Lys-[Phg]-NH2)	2.3%	95.9%	45.3%	2700 nM	2.5%	–	–	–	–	–	–	–
CC(=N)Nc1ccc(C[C@H](NC(=O)c2ccccc2)C(=O)N[C@@H](CCCCN)C(=O)N[C@H](C(N)=O)c2ccccc2)cc1	0%	76.6%	34.2%	12700 nM	7.7%	impermeable	–	–	–	–	–	–
C[C@]12CC[C@H]3[C@@H](CCC4=CC(=O)CC[C@@]43C)[C@@H]1CC[C@@H]2O [TESTOSTERONE]	–	–	–	–	–	–	–	–	–	63 min	–	–
NCCCC[C@H](NC(=O)[C@H](Cc1ccncc1)NC(=O)c1ccccc1)C(=O)N[C@H](C(N)=O)c1ccccc1 (Bz-[4Pal]-Lys-[Phg]-NH2)	0%	12%	0%	–	3.8%	–	–	–	–	–	–	–
